Laboratory results reported in ChEMBL document CHEMBL1671809, “Discovery of phosphoric acid mono-{2-[(E/Z)-4-(3,3-dimethyl-butyrylamino)-3,5-difluoro-benzoylimino]-thiazol-3-ylmethyl} ester (Lu AA47070): a phosphonooxymethylene prodrug of a potent and selective hA(2A) receptor antagonist” (J Med Chem, 2011).

Columns and labels:
Cytochrome P450 3A4 = Cytochrome P450 3A4 (Homo sapiens, UniProt P08684); experiment: Inhibition of recombinant CYP3A4 after 30 mins; format: ADME
Method in brief: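 Recombinant CYP supersomes incubated in phosphate buffer with eight compound concentrations (40-0.02 μM) and fluorogenic substrates. CYP3A4: resorufin benzyl ether 100 μM, 30 min. Fluorescent metabolite read; IC50 relative to uninhibited controls.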

Homo sapiens = species on record: Homo sapiens; experiment: Selectivity ratio of Ki for human adenosine A1 receptor to Ki for human adenosine A2A receptor
Adenosine receptor A3 = molecular target: T1, Adenosine receptor A3 (Homo sapiens, UniProt P0DMS8); experiment: Displacement of [3H]-AB-MECA from human recombinant adenosine A3 receptor expressed in CHO-K1 cells after 60 mins; format: cell-based
T1 sequence (P0DMS8 whole entry): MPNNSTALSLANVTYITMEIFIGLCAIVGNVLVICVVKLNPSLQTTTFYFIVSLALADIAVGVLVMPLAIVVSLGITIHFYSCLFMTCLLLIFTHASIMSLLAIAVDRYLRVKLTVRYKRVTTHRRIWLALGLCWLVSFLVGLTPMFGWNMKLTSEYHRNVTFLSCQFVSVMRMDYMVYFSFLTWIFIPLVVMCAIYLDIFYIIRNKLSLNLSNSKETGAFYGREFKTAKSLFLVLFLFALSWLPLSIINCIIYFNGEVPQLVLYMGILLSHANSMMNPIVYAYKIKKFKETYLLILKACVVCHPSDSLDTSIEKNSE

[1] = molecular target: T2, Adenosine receptor A3 (Homo sapiens) (UniProt P0DMS8); experiment: Displacement of [3H]-AB-MECA from human recombinant adenosine A3 receptor expressed in CHO-K1 cells at 10 uM after 60 mins; format: cell-based
T2 sequence (whole entry): T1 sequence (P0DMS8 whole entry)

[2] = Apparent permeability from apical to basolateral side in human Caco2 cells at 1 uM after 21 to 28 days; format: ADME, cell-based; settings: caco-2
Method in brief: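 Caco-2 cells grown 21-28 days on permeable filters. A 2 mM DMSO stock was diluted into Hanks-HEPES pH 7.4. Dosing solution went into the apical (A-B) or basolateral (B-A) chamber, and the opposite chamber was sampled over 240 min with buffer replacement. Efflux ratio = Papp,B-A/Papp,A-B. Mean ± SD, n = 3.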

[3] = Protein binding in dog serum at 1 uM after 60 mins by LC/MS-MS; format: ADME, cell-free, Canis lupus familiaris; settings: read-out: PPB (converted)
[4] = Protein binding in human serum at 1 uM after 60 mins by LC/MS-MS; format: ADME, cell-free; settings: read-out: PPB (converted)
Adenosine receptor A2b = molecular target: T3, Adenosine receptor A2b (Homo sapiens, UniProt P29275); experiment: Displacement of [3H]-MRS1754 from human recombinant adenosine A2B receptor expressed in HEK293 cells after 120 mins
T3 sequence (P29275 whole entry): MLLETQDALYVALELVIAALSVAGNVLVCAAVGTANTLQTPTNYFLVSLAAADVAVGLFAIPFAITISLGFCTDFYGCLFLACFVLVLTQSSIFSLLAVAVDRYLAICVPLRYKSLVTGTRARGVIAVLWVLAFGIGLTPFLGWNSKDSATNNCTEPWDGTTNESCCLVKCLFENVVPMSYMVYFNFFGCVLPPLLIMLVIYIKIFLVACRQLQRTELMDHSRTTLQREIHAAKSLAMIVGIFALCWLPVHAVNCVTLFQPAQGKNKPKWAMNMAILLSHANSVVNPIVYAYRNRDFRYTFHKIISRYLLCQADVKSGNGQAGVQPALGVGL

Chain of Cytochrome P450 3A4 (P08684 whole entry): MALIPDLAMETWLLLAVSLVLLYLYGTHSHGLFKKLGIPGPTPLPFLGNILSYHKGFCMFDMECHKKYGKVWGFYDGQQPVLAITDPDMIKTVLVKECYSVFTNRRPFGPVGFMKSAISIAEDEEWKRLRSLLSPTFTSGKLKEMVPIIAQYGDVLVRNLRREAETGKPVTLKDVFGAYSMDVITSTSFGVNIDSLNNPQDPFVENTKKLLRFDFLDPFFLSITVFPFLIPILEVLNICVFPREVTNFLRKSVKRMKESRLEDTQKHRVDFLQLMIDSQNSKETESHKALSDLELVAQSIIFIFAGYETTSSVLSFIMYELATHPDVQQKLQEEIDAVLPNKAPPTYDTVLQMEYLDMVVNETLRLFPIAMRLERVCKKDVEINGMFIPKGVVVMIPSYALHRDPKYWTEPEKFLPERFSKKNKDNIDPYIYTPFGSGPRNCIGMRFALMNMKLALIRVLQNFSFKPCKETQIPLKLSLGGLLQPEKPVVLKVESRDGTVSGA

CC(C)(C)CC(=O)Nc1c(F)cc(C(=O)Nc2nccs2)cc1F
IC50 (Cytochrome P450 3A4): > 40 µM
Ratio Ki (Homo sapiens): 69
Ki (Adenosine receptor A3): > 10 µM
inhibition [1]: 36%
Papp A→B at 1 µM [2]: 88 ×10⁻⁶ cm/s
fraction unbound at 1 h, 1 µM [3]: 0.13
fraction unbound at 1 h, 1 µM [4]: 0.15
Ki (Adenosine receptor A2b): 260 nM
